# Activity calls are given as the source filed them. The calls are words filed in the database; no cut-off is given here.
# How the values were obtained:
# [1] = biological target: T1, Polyunsaturated fatty acid 5-lipoxygenase (Homo sapiens) (UniProt P09917); test: Inhibition of 5-lipoxygenase in human intact polymorphonuclear leukocytes assessed as suppression of A23187-induced product formation at 1 uM; design: scale not given: the % may be the effect or the level left
# T1 sequence (whole entry): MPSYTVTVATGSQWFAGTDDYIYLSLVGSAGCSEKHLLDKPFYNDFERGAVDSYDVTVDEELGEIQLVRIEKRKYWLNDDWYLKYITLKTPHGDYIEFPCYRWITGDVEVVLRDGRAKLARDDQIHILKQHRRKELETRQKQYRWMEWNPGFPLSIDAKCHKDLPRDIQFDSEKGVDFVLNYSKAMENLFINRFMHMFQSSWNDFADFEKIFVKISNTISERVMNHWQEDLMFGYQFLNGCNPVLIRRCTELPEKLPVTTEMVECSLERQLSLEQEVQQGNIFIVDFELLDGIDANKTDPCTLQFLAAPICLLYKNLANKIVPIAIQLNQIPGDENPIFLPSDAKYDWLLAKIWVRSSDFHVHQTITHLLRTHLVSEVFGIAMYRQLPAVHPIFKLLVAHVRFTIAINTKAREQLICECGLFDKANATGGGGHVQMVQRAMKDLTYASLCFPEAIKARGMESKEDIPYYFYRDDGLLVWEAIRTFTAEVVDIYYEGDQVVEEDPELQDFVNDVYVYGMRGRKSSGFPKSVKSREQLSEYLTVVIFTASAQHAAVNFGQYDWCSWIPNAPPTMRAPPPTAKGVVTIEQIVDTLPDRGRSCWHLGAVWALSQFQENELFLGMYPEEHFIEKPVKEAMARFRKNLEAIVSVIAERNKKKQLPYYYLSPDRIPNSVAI
# In short: (§1)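 Human PMNL were isolated from donor venous blood by dextran sedimentation, Nycoprep centrifugation and hypotonic lysis. 5 × 10^6 cells in 1 mL PBS pH 7.4 with 1 mg/mL glucose and 1 mM CaCl2 were preincubated 15 min at RT. Stimulation was with 2.5 µM A23187 plus 20 µM AA for 10 min at 37 °C. Methanol stop, PGB1 internal standard, HPLC of LTB4, its all-trans isomers and 5-H(P)ETE.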
# [2] = biological target: T1, Polyunsaturated fatty acid 5-lipoxygenase (Homo sapiens); test: Inhibition of 5-lipoxygenase in human intact polymorphonuclear leukocytes assessed as suppression of A23187-induced product formation at 10 uM; design: scale not given: the % may be the effect or the level left; in short: as §1
# [3] = biological target: T1, Polyunsaturated fatty acid 5-lipoxygenase (Homo sapiens); test: Inhibition of human recombinant 5-lipoxygenase expressed in Escherichia coli MV1190 assessed as suppression of CaCl2/arachidonic acid-induced product formation at 1 uM; design: scale not given: the % may be the effect or the level left
# [4] = biological target: T2, Polyunsaturated fatty acid 5-lipoxygenase (Homo sapiens, UniProt P09917); test: Inhibition of 5-lipoxygenase in human intact polymorphonuclear leukocytes assessed as suppression of A23187-induced product formation
# T2 sequence (P09917 whole entry): T1 sequence (whole entry)
# In short: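 Same PMNL assay: 15 min RT preincubation, then 2.5 µM A23187 plus 20 µM exogenous AA for 10 min at 37 °C. HPLC read-out as ng 5-LO products per 10^6 cells. IC50 approximated by linear interpolation around 50% activity from 4-5 concentrations; mean ± SE, n = 3-5.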
# [5] = biological target: T1, Polyunsaturated fatty acid 5-lipoxygenase (Homo sapiens); test: Inhibition of human recombinant 5-lipoxygenase expressed in Escherichia coli MV1190 assessed as suppression of CaCl2/arachidonic acid-induced product formation at 30 uM; design: scale not given: the % may be the effect or the level left
# [6] = biological target: T2, Polyunsaturated fatty acid 5-lipoxygenase; test: Inhibition of human recombinant 5-lipoxygenase expressed in Escherichia coli MV1190 assessed as suppression of CaCl2/arachidonic acid-induced product formation
SMILES,Activity [1],Activity [2],Activity [3] [%],IC50 [4] [nM],Activity [5] [%],IC50 [6] [nM]
CCOC(=O)C(C)Sc1nc(Cl)cc(Nc2ccc3ncccc3c2)n1 (configuration not stated),inactive,12%,–,–,–,–
CCCCCCC(Sc1nc(Cl)cc(NCc2ccc3ncccc3c2)n1)C(=O)OCC (configuration not stated),57.4%,11.4%,70.7,1400,56,37000
CCOC(=O)CSc1nc(Cl)cc(Nc2ccc3ncccc3c2)n1,86.3%,12.3%,–,2600,–,–
CCCCCCC(Sc1nc(Cl)cc(Nc2ccc3ncccc3c2)n1)C(=O)O (configuration not stated),inactive,20.1%,95.4,–,52.7,34000
CCCCCCC(Sc1nc(Cl)cc(Oc2ccc3ncccc3c2)n1)C(=O)O (configuration not stated),91.4%,10.7%,93.7,–,72.6,–
CCCCCCC(Sc1nc(Cl)cc(NCc2ccc3ncccc3c2)n1)C(=O)O (configuration not stated),87.6%,26.7%,95.6,–,51,31000
CCCCCCC(Sc1nc(Cl)cc(Nc2cccc(C)c2C)n1)C(=O)O (configuration not stated),64.3%,28.9%,–,4100,–,–
CCOC(=O)CSc1nc(Cl)cc(OCc2ccc3ncccc3c2)n1,80%,3.9%,–,–,–,–
CCCCCCC(Sc1nc(Cl)cc(Oc2ccc3ncccc3c2)n1)C(=O)OCC (configuration not stated),67.4%,4.5%,79.1,1700,59.2,–
Cc1cccc(Nc2cc(Cl)nc(SCC(=O)O)n2)c1C,inactive,inactive,–,–,–,–
CCCCCCC(Sc1nc(Cl)cc(Nc2ccc3ncccc3c2)n1)C(=O)OCC (configuration not stated),27.9%,4%,68.2,600,43.8,19000
CCOC(=O)C(C)Sc1nc(Cl)cc(Nc2cccc(C)c2C)n1 (configuration not stated),inactive,22.8%,–,–,–,–
Cc1cccc(Nc2cc(Cl)nc(SC(C)C(=O)O)n2)c1C (configuration not stated),inactive,inactive,–,–,–,–
CC(=O)N(O)C/C=C/c1cccc(Oc2ccccc2)c1,3.3%,–,10.8,–,–,–
CCOC(=O)C(Sc1nc(Cl)cc(Nc2ccc3ncccc3c2)n1)c1ccccc1 (configuration not stated),52.7%,3.5%,–,1200,–,–
CCCCCCC(Sc1nc(Cl)cc(Nc2cccc(C)c2C)n1)C(=O)OCC (configuration not stated),84.9%,30.5%,–,–,–,–
CCCCC(Sc1nc(Cl)cc(Nc2ccc3ncccc3c2)n1)C(=O)OCC (configuration not stated),51.8%,1.6%,–,1100,–,–
Cc1cccc(Nc2cc(Cl)nc(SC(C(=O)O)c3ccccc3)n2)c1C (configuration not stated),inactive,inactive,–,–,–,–
O=C(O)CSc1nc(Cl)cc(Oc2ccc3ncccc3c2)n1,inactive,inactive,–,–,–,–

# Results, then the molecule that gave them:
Activity [1],Activity [2],Activity [3] [%],IC50 [4] [nM],Activity [5] [%],IC50 [6] [nM],SMILES
inactive,inactive,–,–,–,–,O=C(O)CSc1nc(Cl)cc(Nc2ccc3ncccc3c2)n1
inactive,69.1%,–,–,–,–,O=C(O)C(Sc1nc(Cl)cc(Nc2ccc3ncccc3c2)n1)c1ccccc1 (configuration not stated)
71.1%,14.5%,–,3900,–,–,O=C(O)CSc1nc(Cl)cc(Nc2cccc3c2CCC3)n1
inactive,77.6%,–,–,–,–,CCOC(=O)CSc1nc(Cl)cc(Oc2ccc3ncccc3c2)n1
53.1%,18.7%,–,1800,–,–,CCOC(=O)C(Sc1nc(Cl)cc(Nc2cccc(C)c2C)n1)c1ccccc1 (configuration not stated)
65.2%,8.9%,–,3200,–,–,CCOC(=O)CSc1nc(Cl)cc(Nc2cccc3c2CCC3)n1
inactive,inactive,–,–,–,–,CC(Sc1nc(Cl)cc(Nc2ccc3ncccc3c2)n1)C(=O)O (configuration not stated)
76.9%,77.7%,–,–,–,–,CCOC(=O)CSc1nc(Cl)cc(Nc2cccc(C)c2C)n1
inactive,50%,–,–,–,–,CCCCC(Sc1nc(Cl)cc(Nc2ccc3ncccc3c2)n1)C(=O)O (configuration not stated)

# Reference: ChEMBL document CHEMBL1140046, “Novel and potent inhibitors of 5-lipoxygenase product synthesis based on the structure of pirinixic acid” (J Med Chem, 2008)
